Activity calls are given as the source filed them. The rule behind the calls is not given here.
Legend:
Sus scrofa [1] = species on record: Sus scrofa; assay: Inhibition of porcine brain tubulin alpha/beta polymerization at 10 uM measured every minute for 60 mins relative to colchicine
Outline: (§1)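 Turbidity assay with porcine brain α,β-tubulin (97%), final 2 mg/mL, in pH 6.9 buffer of 80.0 mM PIPES sesquisodium, 2.0 mM MgCl2, 0.5 mM EGTA and 1.0 mM GTP. Tubulin added at 0 °C to compound in DMSO, then A450 read every minute for 60 min at 37 °C. Time-zero reading subtracted. […] Triplicate; ANOVA with Tukey test.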

Sus scrofa [2] = species on record: Sus scrofa; assay: Inhibition of porcine brain tubulin alpha/beta polymerization at 50 uM measured every minute for 60 mins relative to colchicine; outline: as §1
Sus scrofa [3] = species on record: Sus scrofa; assay: Inhibition of porcine brain tubulin alpha/beta polymerization at 50 uM measured every minute for 90 mins relative to colchicine
Sus scrofa [4] = species on record: Sus scrofa; assay: Inhibition of porcine brain tubulin alpha/beta polymerization at 10 uM measured every minute for 90 mins relative to colchicine
Sus scrofa [5] = species on record: Sus scrofa; assay: Competitive inhibition of colchicine binding to porcine brain tubulin alpha/beta polymerization at 10 to 50 uM preincubated for 30 mins followed by 50 uM colchicine addition and measured after 60 mins by fluorescence assay
Outline: (§2)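 Porcine brain α,β-tubulin (97%) in general buffer pH 6.9 (80.0 mM PIPES sesquisodium, 2.0 mM MgCl2, 0.5 mM EGTA), no GTP, final 1 mg/mL, added at 0 °C to compound in DMSO (final 10, 20, 50 μM). […] DMSO control included.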

Sus scrofa [6] = species on record: Sus scrofa; assay: Competitive inhibition of colchicine binding to porcine brain tubulin alpha/beta polymerization at 10 to 50 uM preincubated for 30 mins followed by 5 uM colchicine addition and measured after 60 mins by fluorescence assay; outline: as §2
Sus scrofa [7] = species on record: Sus scrofa; assay: Induction of porcine brain tubulin alpha/beta polymerization at 10 uM measured every minute for 30 mins
HeLa = assay: Cytotoxicity against human HeLa cells assessed as reduction in cell viability after 72 hrs by SRB assay; format: functional, cell-based
HCT-116 = assay: Cytotoxicity against human HCT116 cells assessed as reduction in cell viability after 72 hrs by SRB assay; format: functional, cell-based; details: HCT-116, 72 h

| inhibition (Sus scrofa [1]) [%] | inhibition (Sus scrofa [2]) [%] | inhibition (Sus scrofa [3]) [%] | inhibition (Sus scrofa [4]) [%] | inhibition (Sus scrofa [5]) | inhibition (Sus scrofa [6]) | Activity (Sus scrofa [7]) | SMILES | IC50 (HeLa) [µM] | IC50 (HCT-116) [µM] |
| --- | --- | --- | --- | --- | --- | --- | --- | --- | --- |
| 26.1 | 76.9 | 46.9 | – | – | – | – | Cc1cc2c(cc1OC(=O)c1ccccc1)[C@@]1(C)CC[C@H](O1)[C@H](C)C2 | – | – |
| 24.4 | 54.6 | 66.7 | 51 | Active | inactive | Active | C/C1=C/CC[C@@H](C)c2cc(O)c(C)cc2C1 | – | – |
| 89.9 | 51.8 | 78.5 | 97.9 | inactive | inactive | – | Cc1cc2c(cc1OC(=O)c1ccccc1)[C@H](C)CCC[C@]1(C)O[C@H]21 | 3.3 | 5 |
| 9.2 | -3.4 | -5.7 | 2.1 | – | – | – | Cc1cc2c(cc1OC(=O)c1ccccc1)[C@@]1(C)CCC[C@H](C)[C@@H]2O1 | – | – |
| – | – | 56.2 | 58.1 | – | – | – | C/C1=C/c2cc(C)c(O)cc2[C@H](C)CCC1 | – | – |
| 48.7 | 33.6 | 44.7 | 46.9 | Active | inactive | – | Cc1cc2c(cc1O)[C@H](C)CC[C@@H]1O[C@]1(C)C2 | – | – |
| 38.7 | 86.6 | 106 | 35.4 | – | – | – | C/C1=C/c2cc(C)c(OC(=O)c3ccccc3)cc2[C@H](C)CCC1 | – | – |
| – | – | – | – | – | – | – | COc1cc2c(c(OC)c1OC)-c1ccc(OC)c(=O)cc1[C@@H](NC(C)=O)CC2 [COLCHICINE] | 0.011 | 0.04 |
| 30.3 | 10.9 | 42.2 | 47.9 | – | – | – | Cc1cc2c(cc1OC(=O)c1ccccc1)[C@H](C)CC[C@@H]1O[C@]1(C)C2 | – | – |
| 30.3 | 19.3 | 36.9 | 8.3 | – | – | – | Cc1cc2c(cc1O)[C@H](C)CCC[C@]1(C)O[C@H]21 | – | – |
| 11.8 | 46.2 | 58.9 | 56.3 | – | – | – | C/C1=C/CC[C@@H](C)c2cc(OC(=O)c3ccccc3)c(C)cc2C1 | – | – |

| SMILES | inhibition (Sus scrofa [1]) [%] | inhibition (Sus scrofa [2]) [%] | inhibition (Sus scrofa [3]) [%] | inhibition (Sus scrofa [4]) [%] | inhibition (Sus scrofa [5]) | inhibition (Sus scrofa [6]) | Activity (Sus scrofa [7]) | IC50 (HeLa) [µM] | IC50 (HCT-116) [µM] |
| --- | --- | --- | --- | --- | --- | --- | --- | --- | --- |
| Cc1cc2c(cc1O)[C@@]1(C)CCC[C@H](C)[C@@H]2O1 | 38.7 | 76.1 | 62.5 | 21.9 | – | – | – | – | – |
| Cc1cc2c(cc1O)[C@@]1(C)CC[C@H](O1)[C@H](C)C2 | 40.2 | 66.3 | 67 | 43.7 | – | – | – | – | – |

Source: ChEMBL document CHEMBL4480454, “Parvifoline Derivatives as Tubulin Polymerization Inhibitors” (J Nat Prod, 2019)
